High-throughput results deposited in PubChem by Johns Hopkins Ion Channel Center.
Sampled rows, rich in hits. Any-hit rate of the full collection: about 2.9%.
TRPC6 act: mouse TRPC6 channel activation. B-score at 10 µM. 310,000 tested, 0.13% active. HEK293-TRPC6 membrane potential dye fluorescence; active compounds read high;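 active means B-score of the integrated fluorescence ratio above library mean plus 3 SD, and starting fluorescence ratio within library mean plus 5 SD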;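 further: higher score means more depolarization so channel activation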
TRPC4 potent: allosterically enhances the mouse TRPC4 cation channel; HEK293 TRPC4beta/mu-opioid, DAMGO EC20, Fluo-4 Ca2+ flux; active compounds read high; 310,000 tested, 0.42% active; Q9QUQ5; B-score at 10 µM;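 active means B-score of calcium response area above 5 SD of library B-scores, with initial fluorescence ratio within 5 SD of library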;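 further: B-score of integrated fluorescence ratio over time as area under calcium response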
Kir21 block: inhibitors of mouse Kir2.1 inward-rectifier potassium channel; P35561; HEK293-Kir2.1, FluxOR thallium flux fluorescence; active compounds read low; B-score at 10 µM; 310,000 tested, 0.85% active; AID 1672;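 active means fluorescence ratio B-score at or below minus 3 SD of library scores, with starting-brightness B-score within 2 SD, cut at about -4.2 in these data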;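 further: channel flux triggered by added potassium and thallium sulfate stimulus; B-score of peak minus minimum fluorescence over baseline after thallium stimulus; more negative B-score means stronger Kir2.1 block with less thallium influx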
TRPC6 inhibitor: mouse TRPC6 channel inhibition | Q61143 | HEK293-TRPC6, membrane potential dye, ACh-evoked depolarization; active compounds read low | B-score at 10 µM | 310,000 tested, 1.1% active | AID 2553;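 active means B-score under library mean minus 3 SD, initial fluorescence not abnormally high, positive integrated signal ratio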;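 further: B-score derived from integrated fluorescence ratio over the kinetic read; more negative B-score means stronger inhibition of depolarization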
TRPC4 act: activators of mouse TRPC4 channel. B-score at 10 µM. 310,000 tested, 0.49% active. HEK293 TRPC4beta/mu-opioid, Fluo4 calcium fluorescence; active compounds read high;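 active means B-score above 5 SD of library B-scores, and initial fluorescence ratio not above library mean plus 5 SD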;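 further: positive B-score marks a calcium rise read as TRPC4 activation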
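Test system: HEK293 cells stably co-expressing mouse TRPC4beta and mu-opioid receptor | Schedule: Fluo4 dye loading 45 min at room temperature, 110 s recording | Measured by: Kinetic Fluo4 calcium fluorescence, 5 s baseline at 1 Hz | Evaluation: B score of integrated ratio | Controls: Buffer (low) and maximal DAMGO (high)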
TRPC4 block: inhibitors of mouse TRPC4 channel | Q9QUQ5 | HEK293 TRPC4beta/mu-opioid, DAMGO-evoked Fluo4 calcium flux; active compounds read low | B-score at 10 µM | 300,000 tested, 0.39% active;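 active means B-score over 3 SD under the library average, no early fluorescence shift, positive overall ratio signal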
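Assay system: HEK293 cells with stable TRPC4beta plus mu-opioid receptor expression. Dosing: single dose. Measured by: Fluo4 Ca2+ flux fluorescence. Also added: DAMGO in two steps, submaximal then maximal. Read-out: B score from integrated Fluo4 fluorescence ratio.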
TRPC4 spec 2: second selectivity test of TRPC6 inhibitors: effect on mouse TRPC4; shares compounds with TRPC6 inhibitor; HEK293 TRPC4/MOR, membrane potential dye fluorescence; channel activated by saturating DAMGO dose; inhibition, % at 10 µM; 920 tested, 42% active;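 active means compounds whose fluorescence signal differed from control wells by over 3 SD, either direction, in both duplicate plates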
TRPC4 spec: selectivity of TRPC6 inhibitors: effect on mouse TRPC4. activity change, negative = inhibition, % at 10 µM. HEK293 TRPC4/mu-opioid, membrane potential fluorescence. AID 2777. shares compounds with TRPC6 inhibitor. 920 tested, 61% active;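 active means rise or fall in signal beyond 3 SD of buffer-only wells in both replicate plates, either sign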;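 further: integrated kinetic ratio of fluorescence range over baseline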
HEK293 MPD ctr 2-1: second check of TRPC6 inhibitor effects in parental HEK293 cells | shares compounds with TRPC6 inhibitor | AID 2779 | signal change vs control, % at 10 µM | parental HEK293 membrane potential dye fluorescence; maximal acetylcholine challenge after compound addition | 920 tested, 31% active;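 active means membrane potential signal moving either way by over 3 SD of the maximum-effect control, in both duplicate plates, meaning non-specific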
HEK293 MPD ctr-1: checks TRPC6 inhibitor effects in parental HEK293 cells | shares compounds with TRPC6 inhibitor | parental HEK293 membrane potential dye fluorescence | membrane potential signal change, % at 10 µM | 920 tested, 60% active | AID 2780;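 active means membrane potential signal shifting up or down by more than 3 SD of buffer-only wells, on both duplicate plates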
HEK293 MPD ctr-2: parental HEK293 nonspecific activity of TRPC6 modulators; shares compounds with TRPC6 inhibitor; membrane potential dye fluorescence; membrane potential signal change, % at 10 µM; 2,400 tested, 51% active; AID 488924;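 active means membrane potential signal moves up or down beyond 5 SD from buffer-only wells, on both duplicate plates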
HEK293 MPD ctr 2-2: second counter-screen for TRPC6 modulators: effect in parental HEK293 cells | shares compounds with TRPC6 inhibitor | membrane potential dye fluorescence; after compound, maximal acetylcholine stimulation | inhibition, % at 10 µM | 2,400 tested, 14% active | AID 488926;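 active means membrane potential signal drops by more than 5 SD from the mean control signal, in both duplicate plates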;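 further: plate controls were acetylcholine ECmax control wells for no effect and buffer only wells for full effect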
TRPC4/MOR mod: mouse TRPC4 off-target activity of TRPC6 modulators | percent change from control (negative = decrease, positive = increase), % at 10 µM | shares compounds with TRPC6 inhibitor | AID 488927 | HEK293 TRPC4/mu-opioid, membrane potential fluorescence | 2,400 tested, 69% active;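 active means membrane potential signal moved up or down beyond 5 SD of buffer control wells, in both duplicate plates, actives on both sides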;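 further: plate controls were assay buffer wells for no effect and DAMGO maximal-effect wells for full effect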
TRPC4 ctr inh 2: second selectivity test of TRPC6 modulators against mouse TRPC4; shares compounds with TRPC6 inhibitor; HEK293 TRPC4/mu-opioid, membrane potential dye fluorescence; stimulated with maximal-effect DAMGO; inhibition, % at 10 µM; 2,400 tested, 55% active; AID 488928;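 active means drop in membrane potential signal beyond 5 SD of the control wells in both duplicate plates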;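 further: TRPC4 counter screen for TRPC6 hits run under conditions tuned for TRPC6 not TRPC4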
TRPC6 inh conf: mouse TRPC6 inhibitor confirmation; shares compounds with TRPC6 inhibitor; HEK293-TRPC6, membrane potential dye, ACh-evoked depolarization; inhibition, % at 10 µM; 3,300 tested, 43% active; AID 488960;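 active means fluorescence ratio falls more than 5 SD below the full-stimulation control mean, in both duplicate runs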;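 further: integrated fluorescence ratio of peak minus minimum over baseline after agonist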
TRPC6 act confirm: mouse TRPC6 activator confirmation. shares compounds with TRPC6 inhibitor. HEK293-TRPC6 membrane potential dye fluorescence, FDSS. activation, % at 10 µM. 2,800 tested, 11% active. AID 488961;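 active means ratio signal rise beyond 5 SD above unstimulated control wells' mean, seen in both duplicate runs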;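 further: plate controls were buffer EC0 wells for no effect and acetylcholine ECmax response for full effect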
Active calls of the source: *; i = inactive; · = no result given.

SMILES	TRPC6 act	TRPC4 potent	Kir21 block	TRPC6 inhibitor	TRPC4 act	TRPC4 block	HEK293 MPD ctr-2	HEK293 MPD ctr 2-2	TRPC4/MOR mod	TRPC4 ctr inh 2	TRPC6 inh conf	TRPC6 act confirm	others
O=C(N/N=C/c1ccc[nH]1)c1cccc([N+](=O)[O-])c1	i	i	1.01	i	i	i	·	·	·	·	·	·
OCC1(Cc2ccccc2)CCN(Cc2cccc(F)c2F)CC1	i	i	0.78	i	i	i	·	·	·	·	·	·
C[C@]12C=CC(=O)C=C1CC[C@@H]1C2=CC[C@]2(C)[C@@H](C(=O)CN3CCN(c4cc(N5CCCC5)nc(N5CCCC5)n4)CC3)CC[C@@H]12	i	i	0.79	-6.69*	i	i	-238.0%*	i	-54.0%*	63.5%*	69.0%*	i
CN1CCN(Cc2ccc(Sc3ccc(Cl)cc3)c([N+](=O)[O-])c2)CC1	i	i	-5.29*	-6.52*	i	i	i	i	-13.5%*	52.5%*	43.5%*	i
Cc1cc(SCc2ccc(Br)cc2)nc(=O)[nH]1	i	i	0.06	i	i	i	·	·	·	·	·	·
COc1ccc(N2C(=O)C(CC(N)=O)N(NC(=O)CCc3ccccc3)C2=O)cc1 (stereo not drawn)	i	i	-0.22	i	i	i	·	·	·	·	·	·
Nc1nc(Nc2cccc(F)c2)nc2ccccc12	i	i	-0.99	-13*	i	i	·	·	·	·	90.2%*	i	TRPC4 spec 2=22.5%*;TRPC4 spec=-33.0%*;HEK293 MPD ctr 2-1=-37.0%*;HEK293 MPD ctr-1=-493.0%*
Cc1ccc(OCCCN2CCCC2)c(C)c1	i	i	-0.14	i	i	i	·	·	·	·	·	·
CNC(=O)Cn1c(C)cc(=O)c2cccc(C)c21	i	i	0.43	-6.25*	i	i	-397.5%*	i	-54.5%*	30.5%*	i	i
COc1ccc(C(=O)N2CCN(Cc3ccccc3C(F)(F)F)CC2)cc1	i	i	-2.15	i	i	i	·	·	·	·	·	·
O=C1NC(=Nc2ccccc2Cl)S/C1=C\c1cccc([N+](=O)[O-])c1O	i	i	0	-6.02*	i	i	i	i	-11.5%*	65.0%*	i	i
O=C(c1ccc(OC2CCN(Cc3ccccc3C(F)(F)F)CC2)cc1)N1CCCCC1	i	i	2.08	i	i	i	·	·	·	·	·	·
